Assay results published in ChEMBL document CHEMBL3044709, “Antimicrobial furostanol saponins from the seeds of Capsicum annuum L. var. acuminatum” (2002).
Converted amounts (≈) assume the structure as drawn.

Experiments:
Assay type in all cases: functional
[1] = tested on: Escherichia coli; assay: Antimicrobial activity against Escherichia coli DSM 682 after 48 hr by agar dilution method; details: DSM 682, 48 h
Procedure, shortened: (§1)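 Agar dilution on standard plate count agar: 0.5 mL of a 2-fold serial dilution of sample mixed into 9.5 mL medium, poured into Petri dishes, organism streaked on the surface. Incubated at 28 °C (36 and 48 h). MIC is the lowest tested concentration with no visible growth.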

[2] = tested on: Escherichia coli; assay: Antimicrobial activity against Escherichia coli ATCC 35346 after 48 hr by agar dilution method; details: ATCC 35346, 48 h; procedure, shortened: as §1
[3] = tested on: Stutzerimonas stutzeri; assay: Antimicrobial activity against Pseudomonas stutzeri ATCC 962 after 48 hr by agar dilution method; details: ATCC 962, 48 h; procedure, shortened: as §1
[4] = tested on: Pseudomonas aeruginosa; assay: Antimicrobial activity against Pseudomonas aeruginosa DSM 1117 after 48 hr by agar dilution method; details: DSM 1117, 48 h; procedure, shortened: as §1
[5] = tested on: Limosilactobacillus fermentum; assay: Antimicrobial activity against Lactobacillus fermentum DSM 20052 after 48 hr by agar dilution method; details: DSM 20052, 48 h; procedure, shortened: as §1
[6] = tested on: Lacticaseibacillus casei; assay: Antimicrobial activity against Lactobacillus casei DSM 20011 after 48 hr by agar dilution method; details: DSM 20011, 48 h; procedure, shortened: as §1
[7] = tested on: Lactiplantibacillus plantarum; assay: Antimicrobial activity against Lactobacillus plantarum DSM 20174 after 48 hr by agar dilution method; details: DSM 20174, 48 h; procedure, shortened: as §1
[8] = tested on: Lacticaseibacillus rhamnosus; assay: Antimicrobial activity against Lactobacillus rhamnosus DSM 20021 after 48 hr by agar dilution method; details: DSM 20021, 48 h; procedure, shortened: as §1
[9] = tested on: Bacillus cereus; assay: Antimicrobial activity against Bacillus cereus DSM 345 after 48 hr by agar dilution method; details: DSM 345, 48 h; procedure, shortened: as §1
[10] = tested on: Micrococcus luteus; assay: Antimicrobial activity against Micrococcus luteus DSM 348 after 48 hr by agar dilution method; details: DSM 348, 48 h; procedure, shortened: as §1
[11] = tested on: Staphylococcus aureus; assay: Antimicrobial activity against Staphylococcus aureus subsp. aureus DSM 346 after 48 hr by agar dilution method; details: DSM 346, 48 h; procedure, shortened: as §1
[12] = tested on: Staphylococcus epidermidis; assay: Antimicrobial activity against Staphylococcus epidermidis DSM 1798 after 48 hr by agar dilution method; details: DSM 1798, 48 h; procedure, shortened: as §1
[13] = tested on: Bacillus licheniformis; assay: Antimicrobial activity against Bacillus licheniformis DSM 13=ATCC 14580 after 48 hr by agar dilution method; details: DSM 13 = ATCC 14580, 48 h; procedure, shortened: as §1
[14] = tested on: Bacillus subtilis; assay: Antimicrobial activity against Bacillus subtilis DSM 345 after 48 hr by agar dilution method; details: DSM 345, 48 h; procedure, shortened: as §1
[15] = tested on: Enterococcus faecalis; assay: Antimicrobial activity against Enterococcus faecalis DSM 2570 after 48 hr by agar dilution method; details: DSM 2570, 48 h; procedure, shortened: as §1
[16] = tested on: Rhizopus arrhizus; assay: Antimicrobial activity against Rhizopus oryzae ATCC 56536 after 48 hr by agar dilution method; details: ATCC 56536, 48 h
Procedure, shortened: (§2)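 Fungi tested by agar dilution in malt agar. Serial 2-fold sample dilutions (0.5 mL) were mixed with 9.5 mL medium and plated, then streaked with the organism. Incubation at 28 °C for 36 and 48 h. MIC is the lowest tested concentration without growth.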

[17] = tested on: Trichoderma viride; assay: Antimicrobial activity against Hypocrea rufa ATCC 28020 after 48 hr by agar dilution method; details: ATCC 28020, 48 h; procedure, shortened: as §2
[18] = tested on: Setophoma terrestris; assay: Antimicrobial activity against Setophoma terrestris ATCC 11321 after 48 hr by agar dilution method; details: ATCC 11321, 48 h; procedure, shortened: as §2
[19] = tested on: Penicillium expansum; assay: Antimicrobial activity against Penicillium expansum ATCC 7861 after 48 hr by agar dilution method; details: ATCC 7861, 48 h; procedure, shortened: as §2

Row | MIC [1] | MIC [2] | MIC [3] | MIC [4] | MIC [5] | MIC [6] | MIC [8] | MIC [9] | MIC [10] | MIC [11] | MIC [12] | MIC [13] | MIC [14] | MIC [15] | MIC [16] | MIC [17] | MIC [18] | MIC [19] | SMILES | MIC [7]
1 | 1000 µg/mL (≈ 719 µM) | 1000 µg/mL (≈ 719 µM) | > 1000 µg/mL | > 1000 µg/mL | 1000 µg/mL (≈ 719 µM) | 1000 µg/mL (≈ 719 µM) | 1000 µg/mL (≈ 719 µM) | 1000 µg/mL (≈ 719 µM) | > 1000 µg/mL | > 1000 µg/mL | > 1000 µg/mL | > 1000 µg/mL | > 1000 µg/mL | > 1000 µg/mL | – | – | – | – | COC1(CC[C@@H](C)CO[C@@H]2O[C@H](CO)[C@@H](O)[C@H](O)[C@H]2O)O[C@H]2C[C@H]3[C@@H]4CC[C@H]5C[C@@H](O[C@@H]6O[C@H](CO)[C@H](O[C@@H]7O[C@H](CO)[C@@H](O)[C@H](O[C@@H]8OC[C@@H](O)[C@H](O)[C@H]8O)[C@H]7O[C@@H]7O[C@H](CO)[C@@H](O)[C@H](O[C@@H]8O[C@H](CO)[C@@H](O)[C@H](O)[C@H]8O)[C@H]7O)[C@H](O)[C@H]6O)CC[C@]5(C)[C@H]4CC[C@]3(C)[C@H]2[C@@H]1C (stereo partly drawn) [22-O-METHYL-CAPSICOSIDE D] | 1000 µg/mL (≈ 719 µM)
2 | 1000 µg/mL (≈ 921 µM) | 1000 µg/mL (≈ 921 µM) | > 1000 µg/mL | > 1000 µg/mL | 1000 µg/mL (≈ 921 µM) | 1000 µg/mL (≈ 921 µM) | 1000 µg/mL (≈ 921 µM) | 1000 µg/mL (≈ 921 µM) | > 1000 µg/mL | > 1000 µg/mL | > 1000 µg/mL | > 1000 µg/mL | > 1000 µg/mL | > 1000 µg/mL | 1000 µg/mL (≈ 921 µM) | 1000 µg/mL (≈ 921 µM) | 1000 µg/mL (≈ 921 µM) | 1000 µg/mL (≈ 921 µM) | C=C[C@](C)(CC/C=C(\C)CC/C=C(\C)CC/C=C(/C)CO[C@@H]1O[C@@H](C)[C@H](O)[C@@H](O[C@@H]2O[C@H](CO[C@@H]3O[C@@H](C)[C@H](O)[C@@H](O)[C@H]3O)[C@@H](O)[C@H](O)[C@H]2O)[C@H]1O)O[C@@H]1O[C@H](CO)[C@@H](O)[C@H](O)[C@H]1O[C@@H]1O[C@H](CO)[C@@H](O)[C@H](O)[C@H]1O [CAPSIANOSIDE II] | 1000 µg/mL (≈ 921 µM)
3 | 1000 µg/mL (≈ 702 µM) | 1000 µg/mL (≈ 702 µM) | > 1000 µg/mL | > 1000 µg/mL | 1000 µg/mL (≈ 702 µM) | 1000 µg/mL (≈ 702 µM) | 1000 µg/mL (≈ 702 µM) | 1000 µg/mL (≈ 702 µM) | > 1000 µg/mL | > 1000 µg/mL | > 1000 µg/mL | > 1000 µg/mL | > 1000 µg/mL | > 1000 µg/mL | 1000 µg/mL (≈ 702 µM) | > 1000 µg/mL | 1000 µg/mL (≈ 702 µM) | 1000 µg/mL (≈ 702 µM) | C[C@H](CCC1(O)O[C@H]2C[C@H]3[C@@H]4CC[C@H]5C[C@@H](O[C@@H]6O[C@H](CO)[C@H](O[C@@H]7O[C@H](CO)[C@@H](O)[C@H](O[C@@H]8O[C@H](CO)[C@@H](O)[C@H](O)[C@H]8O)[C@H]7O[C@@H]7O[C@H](CO)[C@@H](O)[C@H](O[C@@H]8O[C@H](CO)[C@@H](O)[C@H](O)[C@H]8O)[C@H]7O)[C@H](O)[C@H]6O)[C@H](O)C[C@]5(C)[C@H]4CC[C@]3(C)[C@H]2[C@@H]1C)CO[C@@H]1O[C@H](CO)[C@@H](O)[C@H](O)[C@H]1O (stereo partly drawn) [CAPSICOSIDE A] | 1000 µg/mL (≈ 702 µM)
